Data reported in ChEMBL document CHEMBL1157760, “Design, synthesis and anticancer activities of stilbene-coumarin hybrid compounds: Identification of novel proapoptotic agents” (Bioorg Med Chem, 2010).
pIC50: −log10 of the molar value. One block for each molecule: values may come before it. Activity calls are given as the source filed them. The rule behind the calls is not given here.

How the values were obtained:
[1] = tested on: NCI-H460; test: Antiproliferative activity against human H460 cells after 72 hrs; assay type: functional, cell-based; conditions: NCI-H460, 72 h
How it was run: (§1)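 Growth inhibition: log-phase tumour cells seeded in duplicate, drug added 24 h after seeding, cells harvested 72 h after exposure and counted with a cell counter. IC50 taken as concentration giving 50% fewer cells than untreated control.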

[2] = tested on: NCI-H460; test: Cell cycle arrest in human H460 cells assessed as accumulation at G2/M phase at 20 uM after 24 hrs by propidium iodide staining-based flow cytometry; assay type: functional
How it was run: (§2)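 H460 cells treated 24 h at 10 and 20 µM (resveratrol), 0.5 and 1.5 µM, or 0.3 and 3 µM, then analysed for cell cycle phase distribution (G1, S, G2/M).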

[3] = tested on: NCI-H460; test: Cell cycle arrest in human H460 cells assessed as accumulation at G2/M phase after 24 hrs by propidium iodide staining-based flow cytometry; assay type: functional; how it was run: as §2
[4] = tested on: NCI-H460; test: Induction of apoptosis in human H460 cells at 10 to 20 uM after 72 hrs by TUNEL assay; assay type: functional, cell-based
How it was run: (§3)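 H460 cells exposed 72 h to drug. Floating plus adherent cells fixed in 4% paraformaldehyde for 60 min at room temperature, then resuspended in ice-cold PBS. Fluorescein in situ cell-death (TUNEL) kit used and cells read by flow cytometry. Result given as percent TUNEL-positive cells against untreated control.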

[5] = Antiproliferative activity against human JR8 cells after 72 hrs; assay type: functional, cell-based; conditions: JR8, 72 h; how it was run: as §1
[6] = tested on: A-431; test: Antiproliferative activity against human A431 cells after 72 hrs; assay type: functional, cell-based; conditions: A-431, 72 h; how it was run: as §1
[7] = tested on: NCI-H460; test: Induction of apoptosis in human H460 cells assessed as CDKp21-p34CDC2 complex formation at 1.5 uM after 24 hrs by immunoprecipitation assay; assay type: functional, cell-based
How it was run: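 H460 cells exposed 24 h at 1.5 µM, lysed in NET buffer (pH 7.4, 0.1% NP40, protease inhibitors) on ice then at 4 °C. Lysate cleared at 10,000g and BCA-quantified. 500 µg immunoprecipitated with anti-cdc2 antibody 2 h at 4 °C, then with protein A-sepharose overnight at 4 °C. Pellets washed, eluted and immunoblotted for p34cdc2 and p21.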

[8] = tested on: NCI-H460; test: Induction of apoptosis in human H460 cells assessed as cleavage of caspase 3 at 1.5 uM after 24 hrs by Western blot analysis; assay type: functional, cell-based
How it was run: (§4)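 After 24 h drug exposure, H460 cells rinsed twice in ice-cold PBS with 0.1 mM sodium orthovanadate and lysed in hot sample buffer. Protein quantified, separated by SDS-PAGE, transferred to nitrocellulose, probed with primary antibodies and HRP secondaries, and detected by enhanced chemiluminescence. Actin served as loading control.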

[9] = tested on: NCI-H460; test: Antitumor activity against human H460 cells xenograft model assessed as tumor growth inhibition at 10 to 20 mg/kg, po administered daily; assay type: functional; conditions: dose mg/kg 10-20
[10] = tested on: NCI-H460; test: Increase in CDKp21 protein expression in human H460 cells at 1.5 uM after 24 hrs by Western blot analysis; assay type: functional, cell-based; how it was run: as §4
[11] = tested on: NCI-H460; test: Induction of apoptosis in human H460 cells at 0.5 to 1.5 uM after 72 hrs by TUNEL assay; assay type: functional, cell-based; how it was run: as §3
[12] = tested on: NCI-H460; test: Upregulation of cyclin B1 protein expression in human H460 cells at 1.5 uM after 24 hrs by Western blot analysis; assay type: functional, cell-based; how it was run: as §4
[13] = tested on: NCI-H460; test: Upregulation of p34CDC2 protein expression in human H460 cells at 1.5 uM after 24 hrs by Western blot analysis; assay type: functional, cell-based; how it was run: as §4
[14] = tested on: NCI-H460; test: Induction of apoptosis in human H460 cells assessed as cleavage of PARP at 1.5 uM after 24 hrs by Western blot analysis; assay type: functional, cell-based; how it was run: as §4
[15] = tested on: NCI-H460; test: Induction of apoptosis in human H460 cells at 0.3 to 3 uM after 72 hrs by TUNEL assay; assay type: functional, cell-based; how it was run: as §3
[16] = tested on: NCI-H460; test: Upregulation of cyclin B1 protein expression in human H460 cells at 3 uM after 24 hrs by Western blot analysis; assay type: functional, cell-based; how it was run: as §4
[17] = tested on: NCI-H460; test: Increase in CDKp21 protein expression in human H460 cells at 3 uM after 24 hrs by Western blot analysis; assay type: functional, cell-based; how it was run: as §4
[18] = tested on: NCI-H460; test: Upregulation of p34CDC2 protein expression in human H460 cells at 3 uM after 24 hrs by Western blot analysis; assay type: functional, cell-based; how it was run: as §4

- pIC50 [1]: 4.89
SMILES: COc1cccc(/C=C/c2cc(=O)oc3cc(OC)ccc23)c1

- pIC50 [1]: 4.96
SMILES: COc1cc(/C=C/c2cc(=O)oc3ccc(OC)cc23)cc(OC)c1

- pIC50 [1]: 6.35
- pIC50 [6]: 5.46
SMILES: COc1cc(/C=C/c2cc(=O)oc3cc(OC)ccc23)cc(OC)c1
- pIC50 [5]: 5.49
- Activity [7]: Active
- Activity [8]: Active
- inhibition (INH) [9]: 50%
- Activity [10]: Active
- Activity [11]: Active
- Activity [12]: Active
- Activity [13]: Active
- Activity [14]: Active

- pIC50 [1]: 6.54
- pIC50 [6]: 5.46
SMILES: COc1ccc2c(/C=C/c3cc(C)cc(C)c3)cc(=O)oc2c1
- pIC50 [5]: 5.46
- Activity [15]: Active
- Activity [16]: Active
- Activity [17]: Active
- Activity [18]: Active

- pIC50 [1]: 4.57
SMILES: O=c1cc(/C=C/c2cc(O)cc(O)c2)c2ccc(O)cc2o1

- pIC50 [1]: < 4.00
SMILES: COc1ccc2c(/C=C/c3cc(OC)c(OC)c(OC)c3)cc(=O)oc2c1

The next lines start with the molecule.

SMILES: Oc1ccc(/C=C/c2cc(O)cc(O)c2)cc1 [RESVERATROL]
- pIC50 [1]: 4.89
- Activity [2]: Active
- Activity [3]: Dose-dependent effect
- Activity [4]: inactive

SMILES: COc1ccc2c(/C=C/c3ccc(OCC=C(C)C)cc3)cc(=O)oc2c1
- pIC50 [1]: < 4.30

SMILES: COc1cc(/C=C/c2cc(=O)oc3ccccc23)cc(OC)c1
- pIC50 [1]: 5.59

SMILES: COc1cc(/C=C/c2cc3ccc(OC)cc3oc2=O)cc(OC)c1
- pIC50 [1]: < 5.00

SMILES: COc1ccc2c(/C=C/c3ccc(OC)c(OC)c3OC)cc(=O)oc2c1
- pIC50 [1]: < 4.30
